Results: ChEMBL document CHEMBL1129645, “A novel series of [2-[methyl(2-phenethyl)amino]-2-oxoethyl] benzene-containing leukotriene B4 antagonists: initial structure-activity relationships” (J Med Chem, 1996)

Experiments:
[1] = target: T1, Leukotriene B4 receptor 1 (Homo sapiens, UniProt Q15722); experiment: Compound tested for binding affinity against Leukotriene B4 receptor using radioligand binding assay from Human PMN cells at a concentration of 300 nM.; format: cell-based
Outline: (§1)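 Human PMNs from acid-citrate-dextrose blood, used within 2 h, isolated by dextran sedimentation and Histopaque 1077 with hypotonic erythrocyte lysis. Cells were resuspended in Hanks/5 mM HEPES pH 7.4/1% ovalbumin. Compound in DMSO, 0.5 nM [3H]LTB4 and 3 × 10^6 PMN/mL were incubated 20 min at 4 °C, then GF/B filtered and scintillation counted. Nonspecific binding was defined with 1 µM LTB4. Read-out was % inhibition or IC50.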

[2] = target: Leukotriene B4 receptor (Cavia porcellus); experiment: Binding affinity for Leukotriene B4 receptor of guinea pig spleen membranes
[3] = tested on: Leukotriene B4 receptor (Cavia porcellus); experiment: Compound tested for binding affinity against Leukotriene B4 receptor using radioligand binding assay from guinea pig spleen membranes at a concentration of 300 nM.; conditions: Membrane
[4] = target: T1, Leukotriene B4 receptor 1; experiment: (§2) Compound tested for binding affinity against Leukotriene B4 receptor using radioligand binding assay from Human PMN cells; format: cell-based
Outline: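 Cells were resuspended in Hanks/5 mM HEPES pH 7.4/1% ovalbumin. Compound in DMSO, 0.5 nM [3H]LTB4 and 3 × 10^6 PMN/mL were incubated 20 min at 4 °C, then GF/B filtered and scintillation counted. Nonspecific binding was defined with 1 µM LTB4. Read-out was % inhibition or IC50.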

[5] = target: T1, Leukotriene B4 receptor 1; experiment: as §2; format: cell-based; outline: as §1; remark: listed apart in the source

T1 sequence (Q15722 whole entry): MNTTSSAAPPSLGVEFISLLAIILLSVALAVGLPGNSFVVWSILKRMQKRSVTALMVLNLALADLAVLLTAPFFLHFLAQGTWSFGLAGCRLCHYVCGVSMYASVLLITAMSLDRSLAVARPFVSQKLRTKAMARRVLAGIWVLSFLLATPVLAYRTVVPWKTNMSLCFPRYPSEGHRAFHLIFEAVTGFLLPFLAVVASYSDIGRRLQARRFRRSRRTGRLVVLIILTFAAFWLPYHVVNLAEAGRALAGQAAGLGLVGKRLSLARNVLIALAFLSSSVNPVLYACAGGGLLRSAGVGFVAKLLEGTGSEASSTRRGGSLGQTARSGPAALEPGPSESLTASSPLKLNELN

C/C(=C\C(=O)O)c1cc(CC(=O)N(C)CCc2ccccc2)cc(OCc2ccccc2)c1
I [1]: 29% | IC50 [2]: 143 nM

CN(CCc1ccccc1)C(=O)Cc1cccc(OCc2ccccc2)c1
IC50 [2]: 225 nM

C/C(=C\c1cc(CC(=O)N(C)CCc2ccccc2)ccc1-c1ccccc1)C(=O)O
IC50 [2]: 65 nM

CN(CCc1ccccc1)C(=O)Cc1ccc(-c2ccccc2)c(C(=O)O)c1
IC50 [2]: 27 nM

COC(=O)c1cc(CC(=O)N(C)CCc2ccccc2)ccc1-c1ccccc1
I [3]: 37% | I [1]: 0%

CN(CCc1ccccc1)C(=O)Cc1ccc(OCc2ccccc2)cc1
IC50 [4]: 900 nM | IC50 [2]: 65.6 nM

CN(CCc1ccccc1)C(=O)Cc1ccc(-c2ccccc2)c(/C=C/C(=O)O)c1
IC50 [5]: 200 nM | IC50 [2]: 44.6 nM

CN(CCc1ccccc1)C(=O)Cc1cc(OCC(=O)O)cc(OCc2ccccc2)c1
IC50 [2]: 53.3 nM

CN(CCc1ccccc1)C(=O)Cc1ccc(-c2ccccc2)c(CO)c1
I [1]: 18%

CN(CCc1ccccc1)C(=O)Cc1cc(OCc2ccccc2)ccc1C(=O)O
I [1]: 28% | IC50 [2]: 250 nM

CN(CCc1ccccc1)C(=O)Cc1ccc(OCc2ccccc2)c(/C=C/C(=O)O)c1
I [1]: 27% | IC50 [2]: 2.27 nM

CN(CCc1ccccc1)C(=O)Cc1cc(CC(=O)O)cc(OC/C=C/c2ccccc2)c1
I [1]: 16% | IC50 [2]: 1200 nM

CN(CCc1ccccc1)C(=O)Cc1cc(CC(=O)O)cc(OCc2ccccc2)c1
IC50 [2]: 200 nM
